From ChEMBL document CHEMBL1128528, “Structure-activity relationships of unsaturated analogues of valproic acid” (J Med Chem, 1995)

Legend:
[1] = Partition coefficient (logP); type: physicochemical; conditions: octanol/water
How it was run: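 Calculated with CLOGP for the undissociated acid as 1-octanol/water partition coefficient; cis and trans isomers not distinguished.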

[2] = system: Mus musculus; assay: Brain concentration after 15 min of administration; type: functional
How it was run: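 Mice (n = 5, or 4 where footnoted) were given an ED50 dose and killed at 15 min. Whole brains were homogenized in 0.32 M sucrose and stored at -78 °C. Sodium octanoate served as internal standard; samples were acidified with HCl and extracted into EtOAc. Acids were quantified as tert-butyldimethylsilyl esters by GC-MS (EI 70 eV, SIM at M+ − 57). Each sample ran in triplicate; values are mean ± SD.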

[3] = system: Mus musculus; assay: Anticonvulsant activity against mice after intraperitoneal administration; type: functional; conditions: ip
How it was run: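 Mice, 6 weeks old, eight per dose, received five ip doses of the sodium salt (4 mL/kg). Pentylenetetrazole (85 mg/kg, 10 mL/kg) was given sc at 10 min and animals were watched for 30 min. Unprotected meant a 5 s clonus with loss of balance. ED50 was read from percentage protection vs log(dose). Sedation was scored from activity and muscle tone during handling.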

Row | SMILES | logP [1] | C [2] | ED50 [3]
1 | O=C(O)C1=CCCCC1 | 1.66 | 1210 nM/g | 2.2 mmol/kg
2 | CC/C=C/C(=O)O | 1.22 | 2220 nM/g | 6 mmol/kg
3 | CC/C=C(\C)C(=O)O | 1.53 | 1520 nM/g | 4.4 mmol/kg
4 | O=C(O)C1=CC2CCC1C2 (stereo unspecified) | 1.42 | 2150 nM/g | 2.9 mmol/kg
5 | O=C(O)C1=CCCC1 | 1.1 | 500 nM/g | 4.7 mmol/kg
6 | C/C=C\C(=C/CC)C(=O)O | 2.22 | 350 nM/g | 0.78 mmol/kg
7 | C/C=C/C(=C\CC)C(=O)O | 2.22 | 680 nM/g | 1.4 mmol/kg
8 | O=C(O)C=C1CCCCCC1 | 2.84 | 159 nM/g | 0.96 mmol/kg
9 | CC/C=C(\CCC)C(=O)O | 2.59 | 260 nM/g | 0.84 mmol/kg
10 | O=C(O)C=C1CCCCC1 | 2.28 | 320 nM/g | 1.4 mmol/kg
11 | CC(C)=CC(=O)O | 1.09 | 2710 nM/g | 5.2 mmol/kg
12 | CC/C=C\C(=O)O | 1.22 | 4460 nM/g | 7 mmol/kg
13 | CC/C=C(\CCCC)C(=O)O | 3.11 | 140 nM/g | 0.87 mmol/kg
14 | O=C(O)C=C1CCCC1 | 1.72 | 450 nM/g | 2.3 mmol/kg
15 | CC/C=C(\CC)C(=O)O | 2.06 | 660 nM/g | 1.6 mmol/kg
16 | CCCC(CCC)C(=O)O [VALPROIC ACID] | 2.72 | 620 nM/g | 0.83 mmol/kg
17 | O=C(O)C=C1CCCCCCC1 | 3.4 | 94 nM/g | 0.73 mmol/kg
